# Results pooled from the literature.
# Protocols differ between the studies behind these lines.
# KCNH2: Voltage-gated inwardly rectifying potassium channel KCNH2 (KCNH2, Homo sapiens, UniProt Q12809)
SMILES,target or system,test,system,conditions,quantity,value
CC[C@H](C)CCCCC(=O)N[C@@H](CCN)C(=O)N[C@H](C(=O)N[C@@H](CCN)C(=O)N[C@H]1CCNC(=O)[C@H]([C@@H](C)O)NC(=O)[C@H](CCN)NC(=O)[C@H](CCN)NC(=O)[C@H](CC(C)C)NC(=O)[C@@H](CC(C)C)NC(=O)[C@H](CCN)NC1=O)[C@@H](C)O,,,"male Sprague-Dawley rat, plasma","subcutaneous, 10 mg/kg",MRT(0-inf),4.88 h
O=c1nc(NO)ccn1[C@@H]1O[C@H](CO)[C@@H](O)[C@H]1O,Caco-2,cell growth or viability,,,CC50,> 100 µM
COc1ccc(F)cc1C(=O)NCc1ccc(-c2nn([C@@H](C)C(F)(F)F)c(N)c2C(N)=O)cc1,,,"human, plasma","oral, 200 mg, single dose, fasted",Tmax,2.5 h
CO[C@H]1/C=C/O[C@@]2(C)Oc3c(C)c(O)c4c(O)c(c(/C=N/N5CCN(C6CCCC6)CC5)c(O)c4c3C2=O)NC(=O)/C(C)=C\C=C\[C@H](C)[C@H](O)[C@@H](C)[C@@H](O)[C@@H](C)[C@H](OC(C)=O)[C@@H]1C,,,"male Sprague-Dawley rat, plasma","intravenous, 10 mg/kg, single dose",MRT,24.4 h
Cc1cccc(C)c1NC(=O)C1CCCCN1 (centres unmarked),KCNH2,"ion current, inhibitor, patch clamp",,100 µM,inhibition,19.4%
N#C[C@@]1(n2ccc(N)nc2=O)O[C@H](CO)[C@@H](O)[C@H]1O,Caco-2,cell growth or viability,,,CC50,> 100 µM
Cc1[nH]c(C)c(S(=O)(=O)Nc2ccc(S(F)(F)(F)(F)F)cc2)c1C(=O)N1CCC(F)(F)C1,KCNH2,"ion current, inhibitor, patch clamp",,,IC50,> 30 µM
CC(C)CC(=O)OC[C@H]1O[C@@](C#N)(c2ccc3c(N)ncnn23)[C@H](O)[C@@H]1O,KCNH2,ligand displacement,,20 µM,inhibition,-3%
